Legend:
[1] = Selectivity index, ratio of IC50 for rat L6 cells to IC50 for trypomastigote form of Trypanosoma cruzi Tulahuen C2C4 infected in rat L6 cells; format: toxicity, cell-based; conditions: read-out: Ratio IC50
[2] = Selectivity index, ratio of IC50 for rat L6 cells to IC50 for Trypanosoma brucei rhodesiense STIB900 bloodstream forms; format: toxicity; conditions: read-out: Ratio IC50
Leishmania donovani = assay: Antileishmanial activity against Leishmania donovani MHOM/ET/67/L82 axenic amastigotes after 70 hrs by alamar blue staining based fluorescence assay; format: functional, organism-based; conditions: MHOM/ET/67/L82, 70 h
Outline: (§1)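 IC50 values are the average of three independent assays.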

[3] = system: Trypanosoma brucei rhodesiense; assay: Antitrypanosomal activity against Trypanosoma brucei rhodesiense STIB900 bloodstream forms after 70 hrs by Alamar blue assay; format: functional, organism-based; conditions: STIB900, 70 h; outline: as §1
Plasmodium falciparum = assay: Antiplasmodial activity against drug-sensitive erythrocyte stage of Plasmodium falciparum NF54 assessed as reduction in [3H]-hypoxanthine incorporation pretreated for 48 hrs followed by [3H]-hypoxanthine addition measured after 24 hrs by liquid scintillation counting method; format: functional, organism-based; outline: as §1
[4] = Selectivity index, ratio of IC50 for rat L6 cells to IC50 for drug-sensitive erythrocyte stage of Plasmodium falciparum NF54; format: toxicity; conditions: read-out: Ratio IC50
[5] = Selectivity index, ratio of IC50 for rat L6 cells to IC50 for Leishmania donovani MHOM/ET/67/L82 axenic amastigotes; format: toxicity; conditions: read-out: Ratio IC50
L6 = assay: Cytotoxicity against rat L6 cells after 70 hrs by alamar blue assay; format: cell-based; conditions: L6, 70 h; outline: as §1
Trypanosoma cruzi = assay: Antiprotozoal activity against trypomastigote form of Trypanosoma cruzi Tulahuen C2C4 infected in rat L6 cells after 96 hrs by CPRG/Nonidet-based photometric method; format: functional, organism-based; conditions: Tulahuen C2C4, L6, 96 h

| IC50 [3] | IC50 (Plasmodium falciparum) | IC50 (Trypanosoma cruzi) | Compound | selectivity ratio [1] | selectivity ratio [2] | IC50 (Leishmania donovani) | selectivity ratio [4] | selectivity ratio [5] | IC50 (L6) |
| --- | --- | --- | --- | --- | --- | --- | --- | --- | --- |
| 1 µM | 3.6 µM | 4.6 µM | CC(C)[C@H]1C(=O)C2=C(C1=O)[C@@]1(C)CCCC(C)(C)[C@@H]1CC2=O | 0.6 | 2.6 | 1 µM | 0.7 | 2.6 | 2.6 µM |
| 19.7 µM | 0.4 µM | 27.6 µM | CC(C)c1cc(CC[C@@H]2C(=O)CCCC2(C)C)c(O)cc1O | 1.2 | 1.7 |  | 84 |  | 33.6 µM |
|  |  |  | CCCCCCCCCCCCCCCCOP(=O)([O-])OCC[N+](C)(C)C [MILTEFOSINE] |  |  | 0.12 µM |  |  |  |

— ChEMBL document CHEMBL4145616, “Phytochemical Study of Salvia leriifolia Roots: Rearranged Abietane Diterpenoids with Antiprotozoal Activity” (J Nat Prod, 2018)
